# Measurements published in paper PMC3726261 (Cancer, 2012).
# Tests used:
# [1] = test system: prostate-specific antigen levels; conditions: small percentage of prostate cancer patients; cited from earlier work
# [2] = Pharmacokinetics: plasma R-150033 by LC-MS/MS after oral efatutazone; type: in vivo, human; conditions: 0.10 to 1.15 mg twice daily; single and multiple doses
# Procedure, shortened: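 Adults with advanced solid malignancies took oral doses twice daily in 21-day cycles, in cohorts of 3 to 6 at 0.10–1.15 mg. Plasma was sampled at baseline and 0.5, 1, 2, 3, 4, 6 and 8–10 h after the first dose on day 1 of cycles 1 and 2. Active metabolite R-150033 was measured by validated LC-MS/MS. AUC, Cmax and Tmax were derived; accumulation was AUC0-tau/AUC0–12, and steady state was judged from trough levels.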
# [3] = test system: recurrent metastatic liposarcoma; conditions: patients with recurrent metastatic liposarcoma; cited from earlier work
smiles,measurement,setting,value
CN(CCOc1ccc(CC2SC(=O)NC2=O)cc1)c1ccccn1 (stereo not drawn) [rosiglitazone],Effect on prostate-specific antigen levels,[1],either decreased or prolonged the stabilization of prostate-specific antigen levels
Cc1cc(Oc2ccc3nc(COc4ccc(CC5SC(=O)NC5=O)cc4)n(C)c3c2)cc(C)c1N (stereo not drawn) [R-150033],Dose proportionality of exposure (AUC and Cmax),[2],dose proportional
CCc1ccc(CCOc2ccc(CC3SC(=O)NC3=O)cc2)nc1 (stereo not drawn) [pioglitazone],Disease stabilization,[3],prolonged disease stabilization
